This note sets out measurements from ChEMBL document CHEMBL1629683, “HIV-1 protease codon 36 polymorphisms and differential development of resistance to nelfinavir, lopinavir, and atazanavir in different HIV-1 subtypes” (Antimicrob Agents Chemother, 2010).

Test [1] concerns Human immunodeficiency virus 1. Briefly: Antiviral activity against HIV1 subtype B harboring protease polymorphism at M36 position M46I, I50L, N88S mutant gene infected in human cord blood mononuclear cells assessed as inhibition of viral replication […]. It counts as functional, organism-based. The settings on record: Human immunodeficiency virus 1, subtype B. Put shortly: (§1)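 Cord blood mononuclear cells were PHA-stimulated for 72 h in RPMI 1640 with 10% FBS and IL-2. Cells were infected for 2 h with week-0 clonal virus or PI-selected virus (weeks 25 and 35 of selection). They were plated at 5 × 10⁵ cells/well with PI at 0.04 nM to 10 μM. Drug-containing medium was replenished on day 3, supernatant RT activity was read on day 7, and EC₅₀ was derived.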

In test [2] the test system is Human immunodeficiency virus 1. Nature of the test: Antiviral activity against HIV1 subtype C harboring protease E35G mutant gene and polymorphism at I36 position infected in human cord blood mononuclear cells assessed as inhibition of viral replication […]. It counts as functional, organism-based. Particulars: Human immunodeficiency virus 1, subtype C. Put shortly:
as §1

The subject of test [3] is Human immunodeficiency virus 1. Nature of the test: Antiviral activity against HIV1 subtype B harboring protease polymorphism at I36 position and M46I, I50L, N88S mutant gene infected in human cord blood mononuclear cells assessed as inhibition of viral replication […]. The settings on record: Human immunodeficiency virus 1, subtype B. The class given is functional, organism-based. The essentials: as §1

Test [4] deals with Human immunodeficiency virus 1. Briefly: Antiviral activity against HIV1 subtype C harboring protease L23I, M46I/M, L89T mutant gene and polymorphism at M36 position infected in human cord blood mononuclear cells assessed as inhibition of viral replication […]. It counts as functional, organism-based. The settings on record: Human immunodeficiency virus 1, subtype C. Put shortly:
as §1

Test [5] relates to Human immunodeficiency virus 1. Nature of the test: Antiviral activity against HIV1 subtype CRF02_AG harboring protease polymorphism at M36 position and I50FILV, A71V mutant gene infected in human cord blood mononuclear cells assessed as inhibition of viral replication […]. It counts as functional, organism-based. The settings on record: Human immunodeficiency virus 1, subtype CRF02_AG. Put shortly: as §1

Test [6] concerns Human immunodeficiency virus 1. Nature of the test: Antiviral activity against HIV1 subtype CRF02_AG harboring protease polymorphism at I36 position and I50FILV, A71V mutant gene infected in human cord blood mononuclear cells assessed as inhibition of viral replication […]. It counts as functional, organism-based. The settings on record: Human immunodeficiency virus 1, subtype CRF02_AG. The essentials:
as §1

Test [7] concerns Human immunodeficiency virus 1. Nature of the test: Selectivity ratio of EC50 for HIV1 subtype C harboring protease L10R, M46I, I54V, V82S mutant gene and polymorphism at M36 position to EC50 for wild type HIV1 subtype C. The class given is functional.
The subject of test [8] is Human immunodeficiency virus 1. Briefly: Antiviral activity against HIV1 subtype C harboring protease L10R, M46I, I54V, V82S mutant gene and polymorphism at M36 position infected in human cord blood mononuclear cells assessed as inhibition of viral replication […]. It counts as functional, organism-based. The settings on record: Human immunodeficiency virus 1, subtype C. Put shortly: as §1

Test [9] relates to Human immunodeficiency virus 1. Nature of the test: Antiviral activity against HIV1 subtype B harboring protease polymorphism at M36 position and L10F, V82A mutant gene infected in human cord blood mononuclear cells assessed as inhibition of viral replication after 48 hrs by luciferase reporter gene assay. It counts as functional, organism-based. Particulars: Human immunodeficiency virus 1, subtype B. For orientation: In a reporter assay the amount or activity of a reporter protein is the signal.

In test [10] the test system is Human immunodeficiency virus 1. Briefly: Antiviral activity against HIV1 subtype C harboring protease L32I, M46I/M, L76V mutant gene and polymorphism at I36 position infected in human cord blood mononuclear cells assessed as inhibition of viral replication after 48 hrs by luciferase reporter gene assay. It counts as functional, organism-based. The settings on record: Human immunodeficiency virus 1, subtype C.

Test [11] concerns Human immunodeficiency virus 1. Nature of the test: Antiviral activity against HIV1 subtype CRF02_AG harboring protease L76V, M46I, I84V mutant gene and polymorphism at M36 position infected in human cord blood mononuclear cells assessed as inhibition of viral replication […]. The class given is functional, organism-based. The settings on record: Human immunodeficiency virus 1, subtype CRF02_AG. The essentials:
as §1

Test [12] deals with Human immunodeficiency virus 1. Nature of the test: Selectivity ratio of EC50 for HIV1 subtype C harboring protease L32I, M46I/M, L76V mutant gene and polymorphism at I36 position to EC50 for wild type HIV1 subtype C. It counts as functional.
The test system of test [13] is Human immunodeficiency virus 1. Nature of the test: Selectivity ratio of EC50 for HIV1 subtype CRF02_AG harboring protease L76V, M46I, I84V mutant gene and polymorphism at M36 position to EC50 for wild type HIV1 subtype CRF02_AG. The class given is functional.
Test [14] deals with Human immunodeficiency virus 1. Nature of the test: Selectivity ratio of EC50 for HIV1 subtype CRF02_AG harboring protease M46, I47A, I84V mutant gene and polymorphism at I36 position to EC50 for wild type HIV1 subtype CRF02_AG. It counts as functional.
Test [15] relates to Human immunodeficiency virus 1. Briefly: Antiviral activity against HIV1 subtype CRF02_AG harboring protease M46, I47A, I84V mutant gene and polymorphism at I36 position infected in human cord blood mononuclear cells assessed as inhibition of viral replication on day 7 by RT activity assay. The settings on record: Human immunodeficiency virus 1, subtype CRF02_AG, 7 days.
The test system of test [16] is Human immunodeficiency virus 1. Nature of the test: Antiviral activity against HIV1 subtype C harboring protease D30N, E35G, I85V, L90M mutant gene and polymorphism at I36 position infected in human cord blood mononuclear cells assessed as inhibition of viral replication […]. Particulars: Human immunodeficiency virus 1, subtype C. It counts as functional, organism-based. Put shortly:
as §1

In test [17] the test system is Human immunodeficiency virus 1. Nature of the test: Antiviral activity against wild type HIV1 subtype CRF02_AG infected in human cord blood mononuclear cells assessed as inhibition of viral replication after 48 hrs by luciferase reporter gene assay. The class given is functional, organism-based. Particulars: Human immunodeficiency virus 1, subtype CRF02_AG.
In test [18] the test system is Human immunodeficiency virus 1. Nature of the test: Antiviral activity against HIV1 subtype B harboring protease D30N, L33I, M46I, N88D mutant gene and polymorphism at I36 position infected in human cord blood mononuclear cells assessed as inhibition of viral replication […] by […]. Particulars: Human immunodeficiency virus 1, subtype B. It counts as functional, organism-based. Put shortly: as §1

The test system of test [19] is Human immunodeficiency virus 1. Nature of the test: Antiviral activity against HIV1 subtype B harboring protease polymorphism at I36 position infected in human TZM-bl cells assessed as inhibition of viral replication after 48 hrs by luciferase reporter gene assay. The class given is functional, organism-based. The essentials:
(§2)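 TZM-bl cells (10⁴/well) in DMEM with 10% FBS were infected with the week-0 or week-35 polymorphic variant. After 48 h, cells were PBS-rinsed and lysed, and luciferase activity was read as relative light units. Results are means of three independent experiments run in duplicate.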

For test [20], the system named is Human immunodeficiency virus 1. Nature of the test: Selectivity ratio of EC50 for HIV1 subtype B harboring protease D30N, M46I, A71T and V77I mutant gene and polymorphism at M36 position to EC50 for wild type HIV1 subtype B. The class given is functional.
The subject of test [21] is Human immunodeficiency virus 1. Briefly: Antiviral activity against HIV1 subtype CRF02_AG harboring protease polymorphism at I36 position and M46 mutant gene infected in human cord blood mononuclear cells assessed as inhibition of viral replication on day 7 by RT activity assay. The settings on record: Human immunodeficiency virus 1, subtype CRF02_AG, 7 days.
Test [22] deals with Human immunodeficiency virus 1. Briefly: Antiviral activity against HIV1 subtype CRF02_AG harboring protease L33I, M46I, A71T mutant gene and polymorphism at M36 position infected in human cord blood mononuclear cells assessed as inhibition of viral replication […]. The class given is functional, organism-based. Particulars: Human immunodeficiency virus 1, subtype CRF02_AG. Put shortly: as §1

Test [23] has as its system Human immunodeficiency virus 1. Briefly: Selectivity ratio of EC50 for HIV1 subtype CRF02_AG harboring protease L33I, M46I, A71T mutant gene and polymorphism at M36 position to EC50 for wild type HIV1 subtype CRF02_AG. It counts as functional.
Test [24] deals with Human immunodeficiency virus 1. Nature of the test: Selectivity ratio of EC50 for HIV1 subtype C harboring protease polymorphism at I36 position to EC50 for wild type HIV1 subtype C. The class given is functional.
In test [25] the test system is Human immunodeficiency virus 1. Nature of the test: Selectivity ratio of EC50 for HIV1 subtype B harboring protease polymorphism at M36 position infected in human cord blood mononuclear cells to EC50 for HIV1 subtype B harboring protease polymorphism at I36 position infected in human cord blood mononuclear cells. It counts as functional.
Test [26] has as its system Human immunodeficiency virus 1. Briefly: Antiviral activity against wild type HIV1 subtype C infected in human cord blood mononuclear cells assessed as inhibition of viral replication after 48 hrs by luciferase reporter gene assay. The class given is functional, organism-based. The settings on record: Human immunodeficiency virus 1, subtype C.
The subject of test [27] is Human immunodeficiency virus 1. Briefly: Antiviral activity against wild type HIV1 subtype B infected in human cord blood mononuclear cells assessed as inhibition of viral replication after 48 hrs by luciferase reporter gene assay. It counts as functional, organism-based. The settings on record: Human immunodeficiency virus 1, subtype B.
Test [28] relates to Human immunodeficiency virus 1. Briefly: Antiviral activity against HIV1 subtype C harboring protease L23I, M46I, L89T mutant gene and polymorphism at M36 position infected in human cord blood mononuclear cells assessed as inhibition of viral replication […]. Particulars: Human immunodeficiency virus 1, subtype C. The class given is functional, organism-based. The essentials:
as §1

In test [29] the test system is Human immunodeficiency virus 1. Nature of the test: Selectivity ratio of EC50 for HIV1 subtype C harboring protease L23I, M46I, L89T and polymorphism at M36 position to EC50 for wild type HIV1 subtype C M36.
In test [30] the test system is Human immunodeficiency virus 1. Nature of the test: Antiviral activity against HIV1 subtype B harboring protease D30N, M46I, A71T and V77I mutant gene and polymorphism at M36 position of protease infected in human cord blood mononuclear cells assessed as inhibition of viral replication […]. The settings on record: Human immunodeficiency virus 1, subtype B. The class given is functional, organism-based. The essentials: as §1

The test system of test [31] is Human immunodeficiency virus 1. Nature of the test: Selectivity ratio of EC50 for HIV1 subtype CRF02_AG harboring protease polymorphism at I36 position and M46 mutant gene to EC50 for wild type HIV1 subtype CRF02_AG. It counts as functional.
In test [32] the test system is Human immunodeficiency virus 1. Nature of the test: Antiviral activity against HIV1 subtype B harboring protease polymorphism at M36 position infected in human TZM-bl cells assessed as inhibition of viral replication after 48 hrs by luciferase reporter gene assay. The class given is functional, organism-based. The essentials: as §2
Test [33] has as its system Human immunodeficiency virus 1. Briefly: Antiviral activity against HIV1 subtype CRF02_AG harboring protease polymorphism at I36 position infected in human TZM-bl cells assessed as inhibition of viral replication after 48 hrs by luciferase reporter gene assay. The class given is functional, organism-based. Put shortly: as §2

Calls of active or inactive are those of the source. The calls are words filed in the database; no cut-off is given here.

One may read the EC50 as the concentration needed to bring the measured effect to its halfway point. For the molecule `COC(=O)N[C@H](C(=O)N[C@@H](Cc1ccccc1)[C@@H](O)CN(Cc1ccc(-c2ccccn2)cc1)NC(=O)[C@@H](NC(=O)OC)C(C)(C)C)C(C)(C)C` [ATAZANAVIR], the EC50 in test [1] was 183 nM; in test [2] it was 3.7 nM; in [3], 7.1 nM; in test [4], 88 nM; in [5], 9.3 nM; in [6], 18.6 nM.
Consider `Cc1cccc(C)c1OCC(=O)N[C@@H](Cc1ccccc1)[C@@H](O)C[C@H](Cc1ccccc1)NC(=O)[C@H](C(C)C)N1CCCNC1=O` [LOPINAVIR], for which the “Ratio EC50” value in test [7] turned out to be 190; in [12], 46; in test [13], 22; in test [14] it was 101. For the same molecule, the EC50 in [8] came to 418 nM; in test [9] it was 196 nM; in test [10], 157 nM; in test [11] it was 134 nM; in test [15] it was 1470 nM.
For `Cc1c(O)cccc1C(=O)N[C@@H](CSc1ccccc1)[C@H](O)CN1C[C@H]2CCCC[C@H]2C[C@H]1C(=O)NC(C)(C)C` [NELFINAVIR], the EC50 is 3470 nM in test [16]; 5.7 nM in [17]; 1460 nM in [18]; 55 nM in test [21]; 202 nM in test [22]; 1.67 nM in test [26]. For the same molecule, the results for the EC50 in test [27], in [28] and in test [30] were 9.8 nM, 272 nM and 1140 nM, respectively. Moreover, the outcome in [19], in test [32] and in test [33] was Active. The “Ratio EC50” value in [20] turned out to be 70; in test [23] it was 35; in test [24] it was 1158; in test [25], 2; in [29] it was 163; in test [31], 6.
